For test [1], the target named is T1, Transthyretin (Homo sapiens, UniProt P02766). Briefly: Inhibition of human wild type TTR expressed in Escherichia coli BL-21 assessed as fibril formation at 7.2 uM incubated for 30 mins measured after 96 hrs by light scattering method relative to control. On the set-up: scale not given: the % may be the effect or the level left. Put shortly: (§1)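 Ligand (7.2 or 14.4 μM) preincubated 30 min with TTR tetramers (7.2 μM, wild-type or V30M), then diluted twofold into 50 mM sodium acetate, pH 4.4, 100 mM KCl. Turbidity read as A400 at 0 and 96 h, four replicates; percent fibril formation = ligand-well A400 gain over DMF vehicle-well gain ×100, standard deviations propagated.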

Test [2] concerns Transthyretin (Homo sapiens), P02766 [V50M]. Put plainly: Inhibition of human TTR V30M mutant expressed in Escherichia coli BL-21 assessed as fibril formation at 7.2 uM incubated for 30 mins measured after 96 hrs by light scattering method relative to control. On the set-up: scale not given: the % may be the effect or the level left.
Test [3] has the same test system. Briefly: Inhibition of human TTR V30M mutant expressed in Escherichia coli BL-21 assessed as fibril formation at 14.4 uM incubated for 30 mins measured after 96 hrs by light scattering method relative to control. On the set-up: scale not given: the % may be the effect or the level left.
Test [4] has as its target T1, Transthyretin. Briefly: Inhibition human wild type TTR expressed in Escherichia coli BL-21 assessed as fibril formation at 14.4 uM incubated for 30 mins after 96 hrs by light scattering method relative to control. On the set-up: scale not given: the % may be the effect or the level left. The procedure, abridged: as §1
In test [5] the target is T1, Transthyretin. Put plainly: Competitive binding affinity to human wild type TTR expressed in Escherichia coli BL-21 assessed as equilibrium dissociation constant of second site in presence of ANS by spectrofluorometer.
Test [6] deals with T1, Transthyretin. Put plainly: Reversible binding affinity to human wild type TTR expressed in Escherichia coli BL-21 at 360 uM by mass spectrometry.

pKd: −log10 of the molar value. Activity calls are given as the source filed them. The rule behind the calls is not given here.

The pKd is −log10 of the Kd, conventionally taken in molar units.

Turning to `Oc1cc(O)cc(/C=C/c2ccc(O)cc2Cl)c1`, the Activity worked out at 22% in test [1], 44% in test [2], 14% in test [3] and 7% in test [4]. In addition, the pKd in test [5] was 6.14.

With `O=C(O)c1ccc2nc(-c3cc(Cl)cc(Cl)c3)oc2c1`, the Activity in test [1] came to 22%; in test [2] it was 5%; in test [3] it was 8%; in test [4], 0%.

`O=C(O)c1cccc(/C=C/c2ccc(O)cc2)c1`: the Activity in test [1] came to 75%; in test [2] it was 112%; in test [3], 120%; in test [4], 77%. Besides, the pKd in test [5] was 5.74.

In the case of `OB(O)c1ccc(/C=C/c2cc(O)cc(O)c2)c(Cl)c1`, the Activity in test [1] was 19%; in test [2], 36%; in test [3], 12%; in test [4], 4%. For the same molecule, the pKd in test [5] was 6.36.

In the case of `O=C(O)c1cccc(/C=C/c2ccc(O)cc2Cl)c1`, the Activity in test [1] was 21%; in test [2], 41%; in test [3], 9%; in test [4] it was 3%. Besides, the pKd in test [5] was 6.33.

As to `OB(O)c1ccc(/C=C/c2ccc(B(O)O)cc2Cl)c(Cl)c1`, the Activity came out at 20% in test [1], 32% in test [2], 8% in test [3] and 3% in test [4]. The pKd in test [5] was 6.33. The outcome in test [6] was Active.

Take `O=C(O)c1cccc(/C=C/c2ccc(B(O)O)cc2)c1`: the Activity turned out to be 21% in test [1], 48% in test [2], 28% in test [3] and 11% in test [4]. In addition, the pKd in test [5] is 6.00.

For `Oc1ccc(/C=C/c2ccc(O)cc2Cl)c(Cl)c1`, the Activity in test [1] came to 30%; in test [2], 62%; in test [3], 27%; in test [4], 12%. Besides, the pKd in test [5] was 6.09.

Turning to `Oc1ccc(/C=C/c2cc(O)cc(O)c2)cc1` [RESVERATROL], the values for the Activity in test [1] and in test [4] were 28% and 9%, respectively. Further, the pKd in test [5] was 6.33.

For `O=C(O)c1cccc(/C=C/c2ccc(B(O)O)cc2Cl)c1`, the Activity is 16% in test [1], 32% in test [2], 10% in test [3] and 4% in test [4]. The pKd in test [5] is 6.35.

In the case of `OB(O)c1cccc(/C=C/c2ccc(B(O)O)cc2Cl)c1`, the Activity is 26% in test [1], 54% in test [2], 16% in test [3] and 10% in test [4].

Consider `OB(O)c1ccc(/C=C/c2cc(O)cc(O)c2)cc1`, for which the Activity in test [1] came out at 21%; in test [2], 48%; in test [3], 23%; in test [4], 9%. Further, the negative logarithm of the Kd (pKd) in test [5] is 6.33.
